# pIC50: −log10 of the molar value. Calls of active or inactive are those of the source. The calls are words filed in the database; no cut-off is given here.
# Key:
# Mus musculus [1] = assay: Effective dose administered subcutaneously in mouse writhing assay; No significant inhibition at 10 mg/kg, the highest dose tested; type: functional, organism-based; parameters: dose 10 mg/kg
# How it was run: (§1)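 Mouse phenylbenzoquinone-induced abdominal stretch (writhing) assay with subcutaneous dosing. […] 10 mg/kg was the highest dose tested.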
# Mus musculus [2] = assay: Effective dose administered intragastricly in mouse writhing assay; No significant inhibition at 10 mg/kg, the highest dose tested; type: functional, organism-based; parameters: dose 10 mg/kg
# Opioid receptor = Opioid receptor (Rattus norvegicus, UniProt P33533+P34975+P33535); assay: Affinity for the opioid receptor by displacement of tritiated naloxone from rat brain membranes.; type: cell membranes, Membrane
# How it was run: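 Rat brain membranes with the cerebellum removed. Competition against [3H]naloxone as a nonselective opioid label, with the radioligand at or near its Kd. Reported as IC50 (nM).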
# Mus musculus [3] = assay: Effective dose administered intragastricly in mouse writhing assay; type: functional; details: po
# Mus musculus [4] = assay: Effective dose administered subcutaneously in mouse writhing assay; type: functional; how it was run: as §1
# Mu-type opioid receptor [5] = target: T1, Mu-type opioid receptor (Rattus norvegicus, UniProt P33535); assay: Affinity for mu opioid receptor was measured by displacement of tritiated DAMGO from rat brain membranes; type: cell membranes, Membrane
# How it was run: (§2)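 Forebrain membranes from male Sprague-Dawley rats (150–300 g, cerebellum and hindbrain removed), washed and preincubated 1 h at 25 °C. Binding run in triplicate at 37 °C in 50 mM Tris/HCl pH 7.4, ~1 mg/mL protein, [3H]DAMGO 2.0 nM, with varying compound concentrations. Nonspecific binding defined with 10 μM levorphanol. IC50 taken from log-logit plots of concentration vs percent displacement.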
# [6] = target: T2, Delta-type opioid receptor (Rattus norvegicus, UniProt P33533); assay: Displacement of [3H]DSLET from rat brain membrane delta opioid receptor
# How it was run: (§3)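 Forebrain membranes from male Sprague-Dawley rats (150–300 g, cerebellum and hindbrain removed), washed and preincubated 1 h at 25 °C. Binding run in triplicate at 37 °C in 50 mM Tris/HCl pH 7.4, ~1 mg/mL protein, [3H]DSLET 1.0 nM, with varying compound concentrations. Nonspecific binding defined with 10 μM levorphanol. IC50 taken from log-logit plots of concentration vs percent displacement.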
# Mu-type opioid receptor [7] = target: T1, Mu-type opioid receptor; assay: Inhibitory concentration was evaluated against mu opioid receptor by the displacement of tritiated DAMGO from rat brain membranes; type: cell membranes, Membrane; how it was run: as §2
# [8] = target: Kappa-type opioid receptor (Rattus norvegicus, UniProt P34975); assay: Inhibitory concentration was evaluated against kappa opioid receptor by displacement of tritiated U-69593 from rat brain membranes; type: cell membranes, Membrane
# [9] = target: T2, Delta-type opioid receptor; assay: (§4) Inhibitory concentration was evaluated against delta opioid receptor by the displacement of tritiated DSLET from rat brain membranes; type: cell membranes, Membrane; how it was run: as §3
# [10] = target: T2, Delta-type opioid receptor; assay: as §4; type: functional, cell membranes, Membrane; how it was run: as §3
# Mus musculus [11] = assay: Effective dose administered subcutaneously in mouse writhing assay; not significant; type: functional, organism-based; how it was run: as §1
# [12] = Mus musculus, sc, read-out: ED50
# T1 sequence (P33535 whole entry): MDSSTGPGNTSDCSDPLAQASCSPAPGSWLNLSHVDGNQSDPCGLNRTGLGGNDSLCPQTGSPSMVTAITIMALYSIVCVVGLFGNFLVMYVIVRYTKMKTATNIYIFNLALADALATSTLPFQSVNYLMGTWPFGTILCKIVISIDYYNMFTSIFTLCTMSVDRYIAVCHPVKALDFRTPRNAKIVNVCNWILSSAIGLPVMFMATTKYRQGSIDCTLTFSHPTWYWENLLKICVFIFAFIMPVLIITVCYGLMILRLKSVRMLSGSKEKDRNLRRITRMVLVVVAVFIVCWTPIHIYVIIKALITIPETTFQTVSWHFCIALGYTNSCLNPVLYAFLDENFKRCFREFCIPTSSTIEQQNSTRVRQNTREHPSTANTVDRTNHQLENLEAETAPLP
# T2 sequence (P33533 whole entry): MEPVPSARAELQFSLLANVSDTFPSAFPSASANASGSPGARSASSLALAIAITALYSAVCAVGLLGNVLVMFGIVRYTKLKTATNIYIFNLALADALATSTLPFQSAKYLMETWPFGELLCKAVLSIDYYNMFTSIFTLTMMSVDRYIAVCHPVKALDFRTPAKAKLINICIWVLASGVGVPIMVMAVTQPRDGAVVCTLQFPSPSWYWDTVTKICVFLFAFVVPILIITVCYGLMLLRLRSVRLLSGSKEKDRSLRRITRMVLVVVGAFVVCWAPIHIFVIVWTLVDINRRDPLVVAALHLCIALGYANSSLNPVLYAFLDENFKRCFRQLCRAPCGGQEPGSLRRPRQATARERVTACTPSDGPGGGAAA
# Kappa-type opioid receptor, sequence (P34975 whole entry): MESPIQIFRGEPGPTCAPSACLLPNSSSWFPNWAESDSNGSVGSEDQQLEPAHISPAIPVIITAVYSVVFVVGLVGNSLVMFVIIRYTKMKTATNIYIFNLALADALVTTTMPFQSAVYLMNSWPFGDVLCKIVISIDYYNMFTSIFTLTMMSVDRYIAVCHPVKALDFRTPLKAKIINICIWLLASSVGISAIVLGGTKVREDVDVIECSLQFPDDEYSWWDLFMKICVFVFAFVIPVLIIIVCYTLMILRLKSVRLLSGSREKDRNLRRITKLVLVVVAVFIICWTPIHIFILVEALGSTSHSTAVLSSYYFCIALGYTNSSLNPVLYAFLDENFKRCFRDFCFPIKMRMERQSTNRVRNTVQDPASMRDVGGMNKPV
SMILES,ED50 (Mus musculus [1]),ED50 (Mus musculus [2]),IC50 (Opioid receptor) [nM],ED50 (Mus musculus [3]) [mg/kg],ED50 (Mus musculus [4]; [12]) [mg/kg],pIC50 (Mu-type opioid receptor [5]),pIC50 [6],other results
Cc1cc(O)cc(C)c1CC(N)C(=O)N[C@H](C)C(=O)N(C)CCCc1ccccc1 (some centres not stated),inactive,inactive,300,–,–,–,–,–
COc1cc(C)c(CC(N)C(=O)N[C@H](C)C(=O)NCCCc2ccccc2)c(C)c1 (some centres not stated),–,–,290,2.3,4.3,–,–,–
Cc1cc(OCc2ccc(C#N)cc2)cc(C)c1CC(N)C(=O)N[C@H](C)C(=O)NCCCc1ccccc1 (some centres not stated),inactive,inactive,17,–,–,7.54,< 6.00,–
CCOc1cc(C)c(CC(N)C(=O)N[C@H](C)C(=O)NCCCc2ccccc2)c(C)c1 (some centres not stated),inactive,inactive,130,–,–,–,–,–
Cc1cc(O)cc(C)c1CC(N)C(=O)N(CC1CC1)[C@H](C)C(=O)NCCCc1ccccc1 (some centres not stated),–,inactive,10,–,2.4,–,–,–
Cc1cc(O)cc(C)c1C[C@H](N)C(=O)N(C)[C@H](C)C(=O)NCCCc1ccccc1,–,–,–,3.1,0.07,10.00,8.36,pIC50 (Mu-type opioid receptor [7]): 9.70; pIC50 [8]: 6.50; pIC50 [9]: 8.10
Cc1cc(O)cc(C)c1CC(N)C(=O)N[C@H](C)C(=O)NCCCc1ccccc1 (some centres not stated),–,–,0.1,2,0.5,9.70,8.07,pIC50 (Mu-type opioid receptor [7]): 9.89; pIC50 [8]: 6.66; pIC50 [9]: 8.02
C=CCOc1cc(C)c(CC(N)C(=O)N[C@H](C)C(=O)NCCCc2ccccc2)c(C)c1 (some centres not stated),–,–,–,14.9,12.4,–,6.22,–
CN[C@@H](Cc1c(C)cc(O)cc1C)C(=O)N[C@H](C)C(=O)NCCCc1ccccc1,inactive,inactive,140,–,–,–,–,–
Cc1cc(OCc2ccc(F)cc2)cc(C)c1CC(N)C(=O)N[C@H](C)C(=O)NCCCc1ccccc1 (some centres not stated),–,inactive,18,–,2.7,7.76,6.41,pIC50 (Mu-type opioid receptor [7]): 8.06; pIC50 [10]: 6.43; pIC50 [8]: 4.97
Cc1cc(OCc2ccc(C(=O)O)cc2)cc(C)c1CC(N)C(=O)N[C@H](C)C(=O)NCCCc1ccccc1 (some centres not stated),inactive,inactive,–,–,–,7.91,6.05,–
Cc1ccccc1COc1cc(C)c(CC(N)C(=O)N[C@H](C)C(=O)NCCCc2ccccc2)c(C)c1 (some centres not stated),inactive,inactive,–,–,–,–,–,–
CNC(Cc1c(C)cc(OCc2ccccc2)cc1C)C(=O)N[C@H](C)C(=O)NCCCc1ccccc1 (some centres not stated),–,inactive,53,–,~10,–,–,–
Cc1cc(O)cc(C)c1C[C@H](N)C(=O)N(CC1CC1)[C@H](C)C(=O)NCCCc1ccccc1 (stereo in doubt; 18b) [listing 1 of 2 here],–,–,–,–,0.5,9.40,8.03,pIC50 (Mu-type opioid receptor [7]): 9.30; pIC50 [8]: 6.00; pIC50 [9]: 8.00
Cc1cc(OCc2ccc(C(=O)O)cc2)cc(C)c1C[C@H](N)C(=O)N[C@H](C)C(=O)NCCCc1ccccc1,inactive,inactive,83,–,–,–,–,–
Cc1cc(OCc2ccc(C(C)(C)C)cc2)cc(C)c1CC(N)C(=O)N[C@H](C)C(=O)NCCCc1ccccc1 (some centres not stated),inactive,inactive,0.5,–,–,–,–,–
Cc1cc(O)cc(C)c1CC(C)(N)C(=O)N[C@H](C)C(=O)NCCCc1ccccc1 (some centres not stated),–,–,150,3.7,3,8.70,7.19,pIC50 (Mu-type opioid receptor [7]): 8.96; pIC50 [8]: 5.86; pIC50 [9]: 6.91
Cc1cc(OCc2ccccc2)cc(C)c1C[C@H](N)C(=O)N[C@H](C)C(=O)NCCCc1ccccc1,–,–,360,2.4,1.8,8.40,7.26,pIC50 (Mu-type opioid receptor [7]): 9.04; pIC50 [8]: 5.60; pIC50 [9]: 6.88
COc1cc(C)c(C[C@H](N)C(=O)N[C@H](C)C(=O)NCCCc2ccccc2)c(C)c1 (stereo in doubt; 20c),–,–,420,2.7,–,–,–,ED50 (Mus musculus [4]): 3.5 mg/kg
Cc1cc(O)cc(C)c1C[C@H](N)C(=O)N(CC1CC1)[C@H](C)C(=O)NCCCc1ccccc1 (stereo in doubt; 18c) [listing 1 of 2 here],inactive,inactive,–,–,–,–,–,–
Cc1cc(O)cc(C)c1C[C@H](N)C(=O)N(CC1CC1)[C@H](C)C(=O)NCCCc1ccccc1 (stereo in doubt; 18b) [listing 2 of 2 here],–,inactive,–,–,–,–,–,–
Cc1cc(O)cc(C)c1C[C@H](N)C(=O)N(CC1CC1)[C@H](C)C(=O)NCCCc1ccccc1 (stereo in doubt; 18c) [listing 2 of 2 here],–,–,–,–,–,7.63,6.39,–
CN[C@H](Cc1c(C)cc(O)cc1C)C(=O)N[C@H](C)C(=O)NCCCc1ccccc1,inactive,inactive,1800,–,–,–,–,–
Cc1cc(O)cc(C)c1CC(N)C(=O)N(C)[C@H](C)C(=O)NCCCc1ccccc1 (some centres not stated),–,–,0.6,1.3,1.7,–,–,–
COc1cc(C)c(C[C@H](N)C(=O)N[C@H](C)C(=O)NCCCc2ccccc2)c(C)c1 (stereo in doubt; 20b) [listing 1 of 2 here],–,–,50,–,–,7.24,< 6.00,ED50 (Mus musculus [4]): 0.7 mg/kg; pIC50 (Mu-type opioid receptor [7]): 7.49; pIC50 [8]: 4.70; pIC50 [9]: 5.68
C=CCN(C(=O)C(N)Cc1c(C)cc(O)cc1C)[C@H](C)C(=O)NCCCc1ccccc1 (some centres not stated),–,inactive,1.3,–,0.7,–,–,–
Cc1cc(OCc2ccccc2)cc(C)c1C[C@@H](N)C(=O)N[C@H](C)C(=O)NCCCc1ccccc1,–,–,22,12.9,2.3,–,–,pIC50 (Mu-type opioid receptor [7]): 7.35; pIC50 [8]: 4.76; pIC50 [9]: 5.74
Cc1cc(OCc2ccc([N+](=O)[O-])cc2)cc(C)c1CC(N)C(=O)N[C@H](C)C(=O)NCCCc1ccccc1 (some centres not stated),–,–,2.9,6.8,2.3,8.46,6.90,–
C=CCN(C(=O)[C@@H](N)Cc1c(C)cc(O)cc1C)[C@H](C)C(=O)NCCCc1ccccc1,–,inactive,280,–,–,–,–,ED50 (Mus musculus [11]): inactive
COc1cc(C)c(C[C@H](N)C(=O)N[C@H](C)C(=O)NCCCc2ccccc2)c(C)c1 (stereo in doubt; 20b) [listing 2 of 2 here],–,inactive,–,–,–,–,–,–

# From ChEMBL document CHEMBL1127684, “Enkephalin analogs as systemically active antinociceptive agents: O- and N-alkylated derivatives of the dipeptide amide L-2,6-dimethyltyrosyl-N-(3-phenylpropyl)-D-alaninamide” (J Med Chem, 1994)
